Data as given in paper PMC5084670 (Cancer Science, 2016).

Experiment: Phase I dose-escalation study: safety, adverse events
Type: in vivo, human
Method in brief: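 Oral test compound was given once daily in 28-day cycles after a 7-day single-dose run-in, in Japanese and Hong Kong/Taiwan groups escalated separately. Toxicity was graded by CTCAE v3.0 using laboratory tests, physical examination, vital signs, weight and periodic ECG. DLTs were grade 3–4 events over the run-in plus cycle 1. MTD was set by an adaptive Bayesian logistic regression model with overdose control.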

[1] = group 1, 600 mg q.d. (n = 9), Grade 3
[2] = group 1, 600 mg q.d. (n = 9), Grade 4
[3] = group 1, All patients (n = 21), All grades
[4] = group 1, All patients (n = 21), Grade 3
[5] = group 1, All patients (n = 21), Grade 4
[6] = group 2, 400 mg q.d. (n = 12), All grades

Cc1c(C(=O)Nc2ccc(N3C[C@@H](C)O[C@@H](C)C3)nc2)cccc1-c1ccc(OC(F)(F)F)cc1 [Sonidegib]
Lymphopenia (drug-related adverse event) [1]: 1 (11) n (%) | Muscle spasms (drug-related adverse event) [1]: 0 (0) n (%) | Muscle weakness (drug-related adverse event) [1]: 1 (11) n (%) | Myalgia (drug-related adverse event) [1]: 0 (0) n (%) | Myoglobin blood increased (drug-related adverse event) [1]: 1 (11) n (%) | Nausea (drug-related adverse event) [1]: 0 (0) n (%) | Rhabdomyolysis (drug-related adverse event) [1]: 1 (11) n (%) | Alopecia (drug-related adverse event) [2]: 0 (0) n (%) | Blood creatine kinase increased (drug-related adverse event) [2]: 2 (22) n (%) | Decreased level of consciousness (drug-related adverse event) [2]: 1 (11) n (%) | Dysgeusia (drug-related adverse event) [2]: 0 (0) n (%) | Fatigue (drug-related adverse event) [2]: 0 (0) n (%) | Hepatic function abnormal (drug-related adverse event) [2]: 1 (11) n (%) | Hyperglycemia (drug-related adverse event) [2]: 0 (0) n (%) | Lymphopenia (drug-related adverse event) [2]: 0 (0) n (%) | Muscle spasms (drug-related adverse event) [2]: 0 (0) n (%) | Muscle weakness (drug-related adverse event) [2]: 0 (0) n (%) | Myalgia (drug-related adverse event) [2]: 0 (0) n (%) | Myoglobin blood increased (drug-related adverse event) [2]: 0 (0) n (%) | Nausea (drug-related adverse event) [2]: 0 (0) n (%) | Rhabdomyolysis (drug-related adverse event) [2]: 0 (0) n (%) | Alopecia (drug-related adverse event) [3]: 4 (19) n (%) | Blood creatine kinase increased (drug-related adverse event) [3]: 7 (33) n (%) | Decreased level of consciousness (drug-related adverse event) [3]: 1 (5) n (%) | Dysgeusia (drug-related adverse event) [3]: 3 (14) n (%) | Fatigue (drug-related adverse event) [3]: 4 (19) n (%) | Hepatic function abnormal (drug-related adverse event) [3]: 5 (24) n (%) | Hyperglycemia (drug-related adverse event) [3]: 1 (5) n (%) | Lymphopenia (drug-related adverse event) [3]: 1 (5) n (%) | Muscle spasms (drug-related adverse event) [3]: 2 (10) n (%) | Muscle weakness (drug-related adverse event) [3]: 1 (5) n (%) | Myoglobin blood increased (drug-related adverse event) [3]: 1 (5) n (%) | Nausea (drug-related adverse event) [3]: 3 (14) n (%) | Rhabdomyolysis (drug-related adverse event) [3]: 2 (10) n (%) | Alopecia (drug-related adverse event) [4]: 0 (0) n (%) | Blood creatine kinase increased (drug-related adverse event) [4]: 3 (14) n (%) | Decreased level of consciousness (drug-related adverse event) [4]: 0 (0) n (%) | Dysgeusia (drug-related adverse event) [4]: 0 (0) n (%) | Fatigue (drug-related adverse event) [4]: 0 (0) n (%) | Hepatic function abnormal (drug-related adverse event) [4]: 2 (10) n (%) | Hyperglycemia (drug-related adverse event) [4]: 1 (5) n (%) | Lymphopenia (drug-related adverse event) [4]: 1 (5) n (%) | Muscle spasms (drug-related adverse event) [4]: 0 (0) n (%) | Muscle weakness (drug-related adverse event) [4]: 1 (5) n (%) | Myalgia (drug-related adverse event) [4]: 0 (0) n (%) | Myoglobin blood increased (drug-related adverse event) [4]: 1 (5) n (%) | Nausea (drug-related adverse event) [4]: 0 (0) n (%) | Rhabdomyolysis (drug-related adverse event) [4]: 1 (5) n (%) | Alopecia (drug-related adverse event) [5]: 0 (0) n (%) | Blood creatine kinase increased (drug-related adverse event) [5]: 2 (10) n (%) | Decreased level of consciousness (drug-related adverse event) [5]: 1 (5) n (%) | Dysgeusia (drug-related adverse event) [5]: 0 (0) n (%) | Fatigue (drug-related adverse event) [5]: 0 (0) n (%) | Hepatic function abnormal (drug-related adverse event) [5]: 1 (5) n (%) | Hyperglycemia (drug-related adverse event) [5]: 0 (0) n (%) | Lymphopenia (drug-related adverse event) [5]: 0 (0) n (%) | Muscle spasms (drug-related adverse event) [5]: 0 (0) n (%) | Muscle weakness (drug-related adverse event) [5]: 0 (0) n (%) | Myalgia (drug-related adverse event) [5]: 0 (0) n (%) | Myoglobin blood increased (drug-related adverse event) [5]: 0 (0) n (%) | Nausea (drug-related adverse event) [5]: 0 (0) n (%) | Rhabdomyolysis (drug-related adverse event) [5]: 1 (5) n (%) | Drug-related AE: abnormal hepatic function (group 1, all doses): 24% | Drug-related AE: fatigue (group 1, all doses): 19% | Drug-related AE: increase in CK levels (group 1, all doses): 33% | Drug-related AE: myalgia (group 1, all doses): 29% | Patients with at least one AE suspected to be related to sonidegib (group 1, n = 18): 86% | Recommended dose (RD) (group 2 (Chinese/Taiwanese)): 400 mg q.d. | Grade 3 /4 Creatine kinase elevation during all study period (group 2 (Chinese/Taiwanese), 400 mg qd, N = 12): 2 (17) n (%) | Grade 3 /4 Creatine kinase elevation during all study period (group 2 (Chinese/Taiwanese), 600 mg qd, N = 8): 1 (13) n (%) | Grade 3 /4 Creatine kinase elevation during all study period (group 2 (Chinese/Taiwanese), 800 mg qd, N = 4): 2 (50) n (%) | Grade 3 /4 Creatine kinase elevation during all study period (group 2 (Chinese/Taiwanese), All patients, N = 24): 5 (21) n (%) | Blood creatine kinase increased (drug-related adverse event) [6]: 6 (50) n (%) | Decreased appetite (drug-related adverse event) [6]: 0 (0) n (%) | Diarrhea (drug-related adverse event) [6]: 0 (0) n (%) | Dizziness (drug-related adverse event) [6]: 0 (0) n (%)
